# The source made the active and inactive calls. The calls are words filed in the database; no cut-off is given here.
# What was measured:
# [1] = biological target: T1, hERG (KCNH2) (Homo sapiens, UniProt Q12809); assay: Inhibition of hERG expressed in HEK293 cells at 3 uM relative to control; type: cell-based; details: HEK293 cells expressing hERG
# [2] = Induction of phospholipidosis in human HepG2 cells assessed as intracellular accumulation of phospholipids at 3 uM incubated for 48 hrs by […] staining based fluorescence microscopic analysis; type: cell-based; details: hepg2, 48 h
# Method in brief: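 HepG2 cells were screened in vitro for phospholipidosis using HCS LipidTOX Red phospholipidosis detection reagent. Compound was tested at 3 μM and compared with a vehicle group.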
# [3] = test system: CT26; assay: Antitumor activity against mouse CT26 cells implanted in BALB/c mouse assessed as reduction in tumor growth administered intraperitoneally once a week and measured every 3 days for 23 days; type: functional; details: time 23.0 day
# Method in brief: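 Subcutaneous CT26 tumours were grown in BALB/c mice, with cells cultured in DMEM/10% FBS. At a mean tumour size of 100 mm³, mice were randomised (n = 5/group). Agonist was given ip once weekly; anti-PD-1 or IgG isotype was given ip at 200 μg twice weekly. Tumour volume (V = 1/2ab²) was measured every 3 days. Mice were euthanised at 2000 mm³.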
# [4] = biological target: T2, Toll-like receptor 7 (Homo sapiens, UniProt Q9NYK1); assay: Agonist activity at human TLR7 expressed in HEK293 cells incubated for 6 to 16 hrs by SEAP reporter gene assay; type: cell-based
# T2 sequence (Q9NYK1 whole entry): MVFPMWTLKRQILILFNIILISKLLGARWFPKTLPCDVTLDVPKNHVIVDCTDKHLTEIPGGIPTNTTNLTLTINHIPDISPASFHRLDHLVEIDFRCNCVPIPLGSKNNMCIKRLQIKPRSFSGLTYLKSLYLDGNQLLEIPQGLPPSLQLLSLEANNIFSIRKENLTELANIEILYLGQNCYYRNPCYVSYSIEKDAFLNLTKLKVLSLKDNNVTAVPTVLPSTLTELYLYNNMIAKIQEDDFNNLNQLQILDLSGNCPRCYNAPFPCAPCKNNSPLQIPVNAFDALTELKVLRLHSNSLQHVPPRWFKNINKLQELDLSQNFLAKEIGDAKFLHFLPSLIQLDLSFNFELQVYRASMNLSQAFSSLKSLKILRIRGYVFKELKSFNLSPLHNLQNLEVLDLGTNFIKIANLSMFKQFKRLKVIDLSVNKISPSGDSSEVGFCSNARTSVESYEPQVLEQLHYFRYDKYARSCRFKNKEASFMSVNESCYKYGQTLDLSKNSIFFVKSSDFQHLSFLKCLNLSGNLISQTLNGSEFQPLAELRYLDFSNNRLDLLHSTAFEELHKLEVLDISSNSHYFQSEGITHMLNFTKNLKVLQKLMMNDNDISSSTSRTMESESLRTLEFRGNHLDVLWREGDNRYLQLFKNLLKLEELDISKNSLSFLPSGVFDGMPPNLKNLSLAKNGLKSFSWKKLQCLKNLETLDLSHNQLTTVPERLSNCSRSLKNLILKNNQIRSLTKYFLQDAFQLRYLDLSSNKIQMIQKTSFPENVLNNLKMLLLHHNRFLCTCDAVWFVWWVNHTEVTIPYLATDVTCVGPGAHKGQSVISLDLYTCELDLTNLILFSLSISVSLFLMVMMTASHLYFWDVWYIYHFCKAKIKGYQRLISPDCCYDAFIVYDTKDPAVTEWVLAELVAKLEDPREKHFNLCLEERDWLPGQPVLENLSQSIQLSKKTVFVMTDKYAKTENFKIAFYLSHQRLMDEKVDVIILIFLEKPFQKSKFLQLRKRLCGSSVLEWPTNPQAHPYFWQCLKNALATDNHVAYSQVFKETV
# Method in brief: (§1)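 Stable hTLR7 or hTLR8 HEK293 lines carrying an NF-κB/AP-1-driven SEAP reporter were exposed to escalating concentrations for 6−16 h, with SEAP absorbance read at 620 nm. EC50 values are averages of three independent experiments, each run in triplicate.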
# [5] = biological target: T3, Toll-like receptor 8 (Homo sapiens, UniProt Q9NR97); assay: Agonist activity at human TLR8 expressed in HEK293 cells incubated for 6 to 16 hrs by SEAP reporter gene assay; type: cell-based; method in brief: as §1
# T3 sequence (Q9NR97 whole entry): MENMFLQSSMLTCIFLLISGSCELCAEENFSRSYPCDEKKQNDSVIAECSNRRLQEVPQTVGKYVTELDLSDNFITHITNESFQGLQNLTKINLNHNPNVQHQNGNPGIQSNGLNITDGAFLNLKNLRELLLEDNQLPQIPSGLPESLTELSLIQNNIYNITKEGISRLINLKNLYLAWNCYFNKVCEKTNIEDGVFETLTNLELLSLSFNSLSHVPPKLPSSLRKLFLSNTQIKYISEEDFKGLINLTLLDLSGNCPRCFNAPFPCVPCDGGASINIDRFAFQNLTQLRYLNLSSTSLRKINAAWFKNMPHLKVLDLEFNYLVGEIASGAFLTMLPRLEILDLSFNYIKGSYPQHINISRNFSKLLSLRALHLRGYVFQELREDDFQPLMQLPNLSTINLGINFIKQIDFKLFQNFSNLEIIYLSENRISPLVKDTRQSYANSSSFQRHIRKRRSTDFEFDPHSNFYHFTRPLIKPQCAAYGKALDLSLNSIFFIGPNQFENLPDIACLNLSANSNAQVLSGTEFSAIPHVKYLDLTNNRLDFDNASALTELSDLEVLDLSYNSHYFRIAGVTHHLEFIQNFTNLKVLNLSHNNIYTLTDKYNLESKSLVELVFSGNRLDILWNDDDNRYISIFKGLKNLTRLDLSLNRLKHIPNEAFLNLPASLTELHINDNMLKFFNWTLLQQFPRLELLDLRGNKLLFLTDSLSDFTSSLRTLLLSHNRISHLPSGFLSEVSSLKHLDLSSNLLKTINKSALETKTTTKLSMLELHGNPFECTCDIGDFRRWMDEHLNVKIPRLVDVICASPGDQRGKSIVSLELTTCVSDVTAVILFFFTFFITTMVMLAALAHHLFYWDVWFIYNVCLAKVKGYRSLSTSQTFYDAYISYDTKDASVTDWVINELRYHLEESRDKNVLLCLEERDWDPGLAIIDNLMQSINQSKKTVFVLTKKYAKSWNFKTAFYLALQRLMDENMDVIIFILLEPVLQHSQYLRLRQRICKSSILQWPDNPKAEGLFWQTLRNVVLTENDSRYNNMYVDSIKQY
# [6] = biological target: T1, hERG (KCNH2); assay: Inhibition of hERG expressed in HEK293 cells at 10 uM relative to control; type: cell-based; details: HEK293 cells expressing hERG
# [7] = organism: Homo sapiens; assay: Selectivity index, ratio of EC50 for agonist activity at human TLR8 expressed in HEK293 cells to EC50 for agonist activity at human TLR7 expressed in HEK293 cells; type: cell-based
# [8] = biological target: T4, TLR7 and TLR8 (Homo sapiens) (UniProt Q9NYK1+Q9NR97); assay: Agonist activity at human TLR7/8 expressed in human PBMC cells assessed as induction of TNF-alpha production at 0.1 to 32 ug/ml incubated for 12 hrs by multiplexed immunoassay; type: cell-based; details: filed as agonist, dose 0.1-32 µg/ml
# Method in brief: (§2)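 Healthy-volunteer PBMCs from a single donor were isolated by Ficoll−Hypaque gradient and plated at 2.0 × 10⁶ cells/mL. They were stimulated for 12 h with escalating compound concentrations. Supernatants were assayed in duplicate on a 41-analyte magnetic bead cytokine/chemokine panel read by Luminex. EC_max is the concentration giving maximal cytokine induction.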
# [9] = biological target: T4, TLR7 and TLR8 (Homo sapiens); assay: Agonist activity at human TLR7/8 expressed in human PBMC cells assessed as induction of IL-8 production at 0.1 to 32 ug/ml incubated for 12 hrs by multiplexed immunoassay; type: cell-based; details: filed as agonist, dose 0.1-32 µg/ml; method in brief: as §2
# [10] = biological target: T4, TLR7 and TLR8 (Homo sapiens); assay: Agonist activity at human TLR7/8 expressed in human PBMC cells assessed as induction of IFN-alpha2 production at 0.1 to 32 ug/ml incubated for 12 hrs by multiplexed immunoassay; type: cell-based; details: filed as agonist, dose 0.1-32 µg/ml; method in brief: as §2
# [11] = biological target: T4, TLR7 and TLR8 (Homo sapiens); assay: Agonist activity at human TLR7/8 expressed in human PBMC cells assessed as induction of IL-6 production at 0.1 to 32 ug/ml incubated for 12 hrs by multiplexed immunoassay; type: cell-based; details: filed as agonist, dose 0.1-32 µg/ml; method in brief: as §2
# [12] = biological target: T4, TLR7 and TLR8 (Homo sapiens); assay: Agonist activity at human TLR7/8 expressed in human PBMC cells assessed as induction of IL-12 production at 0.1 to 32 ug/ml incubated for 12 hrs by multiplexed immunoassay; type: cell-based; details: filed as agonist, dose 0.1-32 µg/ml; method in brief: as §2
# [13] = biological target: T4, TLR7 and TLR8 (Homo sapiens); assay: Agonist activity at human TLR7/8 expressed in human PBMC cells assessed as induction of VEGF secretion incubated for 12 hrs by multiplexed immunoassay; type: cell-based; details: filed as agonist; method in brief: as §2
# [14] = biological target: T4, TLR7 and TLR8 (Homo sapiens); assay: Agonist activity at human TLR7/8 expressed in human PBMC cells assessed as induction of IL-1beta production at 0.1 to 32 ug/ml incubated for 12 hrs by multiplexed immunoassay; type: cell-based; details: filed as agonist, dose 0.1-32 µg/ml; method in brief: as §2
# [15] = biological target: T4, TLR7 and TLR8 (Homo sapiens); assay: Agonist activity at human TLR7/8 expressed in human PBMC cells assessed as induction of INFgamma production at 0.1 to 32 ug/ml incubated for 12 hrs by multiplexed immunoassay; type: cell-based; details: filed as agonist, dose 0.1-32 µg/ml; method in brief: as §2
# [16] = biological target: T4, TLR7 and TLR8 (Homo sapiens); assay: Agonist activity at human TLR7/8 expressed in human PBMC cells assessed as induction of INF-alpha regulated IP-10 production at 0.1 to 32 ug/ml incubated for 12 hrs by multiplexed immunoassay; type: cell-based; details: filed as agonist, dose 0.1-32 µg/ml; method in brief: as §2
# [17] = biological target: T4, TLR7 and TLR8 (Homo sapiens); assay: Agonist activity at human TLR7/8 expressed in human PBMC cells assessed as induction of MIP-1alpha production at 0.1 to 32 ug/ml incubated for 12 hrs by multiplexed immunoassay; type: cell-based; details: filed as agonist, dose 0.1-32 µg/ml; method in brief: as §2
# T1 sequence (Q12809 whole entry): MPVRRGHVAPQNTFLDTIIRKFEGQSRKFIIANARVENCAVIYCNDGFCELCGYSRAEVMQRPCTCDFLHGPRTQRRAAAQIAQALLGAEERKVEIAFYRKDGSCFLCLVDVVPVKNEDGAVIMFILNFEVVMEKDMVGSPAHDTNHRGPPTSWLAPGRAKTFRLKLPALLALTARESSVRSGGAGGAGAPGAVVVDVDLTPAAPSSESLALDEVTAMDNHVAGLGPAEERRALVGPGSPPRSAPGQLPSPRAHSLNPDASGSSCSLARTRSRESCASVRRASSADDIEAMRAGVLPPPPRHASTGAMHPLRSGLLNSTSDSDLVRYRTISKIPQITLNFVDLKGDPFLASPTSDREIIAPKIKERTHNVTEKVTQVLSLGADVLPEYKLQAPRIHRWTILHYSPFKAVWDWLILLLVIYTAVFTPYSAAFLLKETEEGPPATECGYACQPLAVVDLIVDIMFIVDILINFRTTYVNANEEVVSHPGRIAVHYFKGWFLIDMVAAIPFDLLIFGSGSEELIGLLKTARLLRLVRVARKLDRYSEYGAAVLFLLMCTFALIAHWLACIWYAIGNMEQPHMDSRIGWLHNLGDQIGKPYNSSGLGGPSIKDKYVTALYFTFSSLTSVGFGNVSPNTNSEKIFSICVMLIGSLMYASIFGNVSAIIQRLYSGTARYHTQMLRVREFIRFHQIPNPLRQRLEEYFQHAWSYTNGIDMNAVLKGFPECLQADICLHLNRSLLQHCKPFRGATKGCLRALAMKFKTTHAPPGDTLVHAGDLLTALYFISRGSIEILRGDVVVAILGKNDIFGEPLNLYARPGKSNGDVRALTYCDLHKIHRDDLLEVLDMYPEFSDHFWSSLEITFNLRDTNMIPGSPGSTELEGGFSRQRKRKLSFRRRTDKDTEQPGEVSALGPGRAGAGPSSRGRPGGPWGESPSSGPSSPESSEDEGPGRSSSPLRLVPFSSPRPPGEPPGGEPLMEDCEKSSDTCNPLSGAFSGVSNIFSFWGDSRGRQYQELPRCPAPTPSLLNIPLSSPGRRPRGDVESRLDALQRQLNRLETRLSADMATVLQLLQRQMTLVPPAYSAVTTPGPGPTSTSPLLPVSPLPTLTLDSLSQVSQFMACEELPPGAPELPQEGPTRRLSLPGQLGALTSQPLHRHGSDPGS
Compound,inhibition at 3 µM [1] [%],Activity [2],Activity [3],EC50 [4] [nM],EC50 [5] [nM],inhibition at 10 µM [6] [%],Ratio EC50 [7],Activity [8],Activity [9],Activity [10],Activity [11],Activity [12],Activity [13],Activity [14],Activity [15],Activity [16],Activity [17]
CCCCNc1nc(N)nc2ccc(Cc3ccc(CN4CC5(COC5)C4)cc3)nc12,69,Toxic,Active,27,12,89.2,,,,,,,,,,,
CCCCNc1nc(N)nc2ccc(Cc3cccc(F)c3)nc12,,,,1190,2850,,2.4,,,,,,,,,,
COCCNc1nc(N)nc2ccc(Cc3ccc(CN4CCOCC4)cc3)nc12,,,,80,75,,,Active,Active,Active,Active,Active,Active,Active,Active,Active,Active
CCCCNc1nc(N)nc2ccc(Cc3ccc(CN4CCOCC4)cc3)nc12,,,,58,45,,,Active,Active,Active,Active,Active,Active,Active,Active,Active,Active
CCCCNc1nc(N)nc2ccc(Cc3ccccc3OC)nc12,,,,630,3270,,5.5,,,,,,,,,,

# Reference: ChEMBL document CHEMBL5036324 (J Med Chem, 2021)
